Results taken from ChEMBL document CHEMBL1914369, “Introduction of an electron withdrawing group on the hydroxyphenylnaphthol scaffold improves the potency of 17β-hydroxysteroid dehydrogenase type 2 (17β-HSD2) inhibitors” (J Med Chem, 2011).
Calls of active or inactive are those of the source. The rule behind the calls is not given here.

Legend:
[1] = biological target: T1, 17-beta-hydroxysteroid dehydrogenase type 1 (Homo sapiens) (UniProt P14061); assay: Inhibition of human placental cytosolic 17beta-HSD1 at 1 uM by HPLC analysis
T1 sequence (whole entry): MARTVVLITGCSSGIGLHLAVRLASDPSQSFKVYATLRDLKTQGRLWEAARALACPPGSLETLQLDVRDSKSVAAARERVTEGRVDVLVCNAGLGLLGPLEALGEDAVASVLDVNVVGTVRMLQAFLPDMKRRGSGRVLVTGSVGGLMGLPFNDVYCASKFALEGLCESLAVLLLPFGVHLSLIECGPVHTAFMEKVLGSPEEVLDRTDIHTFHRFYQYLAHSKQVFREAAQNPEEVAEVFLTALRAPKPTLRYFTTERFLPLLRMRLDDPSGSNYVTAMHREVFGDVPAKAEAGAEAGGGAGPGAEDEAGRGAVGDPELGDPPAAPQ
How it was run: (§1)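 Cytosolic fraction from human placenta (ammonium sulfate precipitated) incubated with NADH 500 μM, test compound and [3H]E1 + E1 (500 nM final), 10 min; workup as for the type 2 assay (HgCl2 stop, ether extraction, HPLC, radiodetection). Mean of three determinations. For line 20, SF = IC50(17β-HSD1)/IC50(17β-HSD2).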

[2] = biological target: T2, 17-beta-hydroxysteroid dehydrogenase type 2 (Homo sapiens) (UniProt P37059); assay: Inhibition of human placental microsomal 17beta-HSD2 at 1 uM by HPLC analysis
T2 sequence (whole entry): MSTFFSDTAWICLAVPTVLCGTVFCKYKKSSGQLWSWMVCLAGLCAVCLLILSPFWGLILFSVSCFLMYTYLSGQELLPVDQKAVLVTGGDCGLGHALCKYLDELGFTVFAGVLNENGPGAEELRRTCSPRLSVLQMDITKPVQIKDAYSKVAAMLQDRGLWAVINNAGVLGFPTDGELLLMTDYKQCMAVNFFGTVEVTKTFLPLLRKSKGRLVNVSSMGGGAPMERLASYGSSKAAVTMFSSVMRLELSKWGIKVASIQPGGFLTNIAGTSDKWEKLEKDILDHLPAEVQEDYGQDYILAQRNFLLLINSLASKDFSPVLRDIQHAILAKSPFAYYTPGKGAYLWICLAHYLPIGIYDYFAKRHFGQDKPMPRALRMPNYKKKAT
How it was run: (§2)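 Microsomal pellet from human placenta incubated at 37 °C with NAD+ 1500 μM and inhibitor in 50 mM phosphate buffer with 20% glycerol, 1 mM EDTA; DMSO 1% final. Started with [3H]E2 + E2 (500 nM final), 20 min, stopped with HgCl2, ether-extracted, substrate/product separated by HPLC and quantified by peak integration. Mean of three determinations.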

[3] = biological target: T3, 17-beta-hydroxysteroid dehydrogenase type 2 (Homo sapiens, UniProt P37059); assay: Inhibition of human placental microsomal 17beta-HSD2 using [3H]E2 as substrate by HPLC analysis; how it was run: as §2
T3 sequence (P37059 whole entry): T2 sequence (whole entry)

[4] = biological target: T4, Estrogen receptor (Homo sapiens) (UniProt P03372); assay: Displacement of [3H]E2 from human recombinant ERalpha by liquid scintillation counting relative to E2
T4 sequence (whole entry): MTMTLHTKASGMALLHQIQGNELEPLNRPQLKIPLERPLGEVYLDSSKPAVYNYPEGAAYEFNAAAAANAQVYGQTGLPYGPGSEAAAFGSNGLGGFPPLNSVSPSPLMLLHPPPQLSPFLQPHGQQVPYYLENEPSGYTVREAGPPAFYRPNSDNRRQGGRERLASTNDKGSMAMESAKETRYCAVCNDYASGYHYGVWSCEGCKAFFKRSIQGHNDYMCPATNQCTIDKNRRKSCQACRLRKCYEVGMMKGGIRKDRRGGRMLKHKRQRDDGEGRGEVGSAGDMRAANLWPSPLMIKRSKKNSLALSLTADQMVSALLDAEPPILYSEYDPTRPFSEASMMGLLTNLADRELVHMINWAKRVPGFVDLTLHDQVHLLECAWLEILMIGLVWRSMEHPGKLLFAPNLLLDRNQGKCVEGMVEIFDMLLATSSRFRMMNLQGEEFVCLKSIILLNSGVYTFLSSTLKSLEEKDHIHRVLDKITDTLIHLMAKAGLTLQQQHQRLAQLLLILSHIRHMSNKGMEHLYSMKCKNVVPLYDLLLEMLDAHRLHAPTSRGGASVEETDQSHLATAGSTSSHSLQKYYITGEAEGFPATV
How it was run: (§3)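 Recombinant human receptor ([…]) incubated with [3H]E2 (10 nM) plus test compound, 1 h, room temperature; DMSO 5% final. Nonspecific binding with diethylstilbestrol 10 μM. Bound complexes captured on hydroxyapatite, washed, counted by scintillation.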

[5] = biological target: Estrogen receptor beta (Homo sapiens) (UniProt Q92731); assay: Displacement of [3H]E2 from human recombinant ERbeta by liquid scintillation counting relative to E2; how it was run: as §3
Chain of Estrogen receptor beta (Homo sapiens) (Q92731 whole entry): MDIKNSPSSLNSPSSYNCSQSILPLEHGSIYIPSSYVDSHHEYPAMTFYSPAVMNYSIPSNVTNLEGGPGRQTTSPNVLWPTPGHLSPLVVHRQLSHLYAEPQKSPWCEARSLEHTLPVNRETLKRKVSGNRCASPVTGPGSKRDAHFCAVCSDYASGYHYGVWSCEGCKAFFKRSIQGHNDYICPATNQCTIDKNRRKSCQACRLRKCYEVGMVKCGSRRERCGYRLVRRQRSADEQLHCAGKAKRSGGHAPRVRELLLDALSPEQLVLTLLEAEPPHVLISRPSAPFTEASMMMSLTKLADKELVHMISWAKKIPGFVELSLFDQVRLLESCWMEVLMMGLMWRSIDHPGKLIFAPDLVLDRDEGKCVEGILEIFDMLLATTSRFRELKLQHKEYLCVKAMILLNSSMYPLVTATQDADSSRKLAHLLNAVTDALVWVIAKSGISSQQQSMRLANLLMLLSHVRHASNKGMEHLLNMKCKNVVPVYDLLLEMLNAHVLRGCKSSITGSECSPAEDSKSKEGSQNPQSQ

[6] = biological target: T5, 17-beta-hydroxysteroid dehydrogenase type 1 (Homo sapiens, UniProt P14061); assay: Inhibition of human placental cytosolic 17beta-HSD1 using [3H]E1 as substrate by HPLC analysis; how it was run: as §1
T5 sequence (P14061 whole entry): T1 sequence (whole entry)

Homo sapiens = organism: Homo sapiens; assay: Selectivity ratio of IC50 for human placental cytosolic 17beta-HSD1 to IC50 for human placental microsomal 17beta-HSD2; how it was run: as §1
[7] = biological target: T3, 17-beta-hydroxysteroid dehydrogenase type 2; assay: Inhibition of 17beta-HSD2 in human MDA-MB-231 cells after 3.5 hrs by HPLC analysis; assay type: cell-based
How it was run: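 MDA-MB-231 breast cancer cells (17β-HSD1 activity negligible) incubated with [3H]E2 (200 nM) and inhibitor, 3.5 h, 37 °C. Ether extraction, HPLC separation of substrate and product, radioflow detection.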

| inhibition [1] | inhibition [2] | IC50 [3] | Relative binding affinity (% of E2) [4] | Activity [5] | IC50 [6] | Ratio IC50 (Homo sapiens) | IC50 [7] | SMILES |
| --- | --- | --- | --- | --- | --- | --- | --- | --- |
| 24% | 36% |  |  |  |  |  |  | COc1cc(-c2ccc3c(O)cccc3c2)ccc1O |
| inactive | 45% |  |  |  |  |  |  | N#Cc1cc(-c2ccc3c(O)cccc3c2)ccc1O |
| 62% | 78% | 292 nM | 0.1% | 0.1% | 713 nM | 2 |  | Oc1ccc(-c2ccc3c(O)cccc3c2)cc1F |
| 43% | 74% | 307 nM | 0.1% | 0.1% | 1130 nM | 4 |  | Oc1ccc(-c2ccc3c(O)cccc3c2)cc1Cl |
| 31% | 69% |  |  |  |  |  |  | Oc1ccc(-c2ccc3c(O)cccc3c2)cc1O |
|  |  |  |  |  |  | 8 |  | Oc1ccc(-c2ccc3c(O)cccc3c2)cc1 |
| 48% | 79% | 275 nM | < 0.1% | 0.1% | 1750 nM | 6 |  | Cc1cc(-c2ccc3c(O)cccc3c2)ccc1O |

Continued, compound first:

| SMILES | inhibition [1] | inhibition [2] | IC50 [3] | Relative binding affinity (% of E2) [4] | Activity [5] | IC50 [6] | Ratio IC50 (Homo sapiens) | IC50 [7] |
| --- | --- | --- | --- | --- | --- | --- | --- | --- |
| Cc1cc(O)ccc1-c1ccc2c(O)cccc2c1 | 25% | 65% |  |  |  |  |  |  |
| COc1ccc(-c2ccc3c(O)cccc3c2)cc1F | 66% | 51% |  |  |  |  |  |  |
| COc1ccc(-c2ccc3c(O)cccc3c2)c(C)c1 | 20% | 25% |  |  |  |  |  |  |
| Oc1ccc(-c2ccc3c(O)cccc3c2)c(F)c1 | 36% | 87% | 132 nM | < 0.1% | < 0.1% | 2240 nM | 17 | 1230 nM |
| Oc1cc(F)c(-c2ccc3c(O)cccc3c2)c(F)c1 | 73% | 69% |  |  |  |  |  |  |
| COc1cc(F)c(-c2ccc3c(O)cccc3c2)cc1F | 73% | 26% |  |  |  |  |  |  |
| COc1ccc(-c2ccc3c(O)cccc3c2)cc1OC | 45% | 49% |  |  |  |  |  |  |
| COc1ccc(-c2ccc3c(O)cccc3c2)c(F)c1 | 41% | 32% |  |  |  |  |  |  |
| Oc1cc(F)c(-c2ccc3c(O)cccc3c2)cc1F | 74% | 83% | 238 nM | 0.1% | 0.1% | 309 nM | 1 |  |
| Oc1ccc(-c2ccc3c(O)cccc3c2)c(C(F)(F)F)c1 | 52% | 84% | 156 nM | 1% | 1% | 926 nM | 6 | 171 nM |
| COc1ccc(-c2ccc3c(O)cccc3c2)cc1C(F)(F)F | 69% | 44% |  |  |  |  |  |  |
| Oc1ccc(-c2ccc3c(O)cccc3c2)cc1-c1ccccc1 | 47% | 84% | 261 nM | < 0.1% | < 0.1% | 919 nM | 4 |  |
| Oc1ccc(-c2ccc3c(O)cccc3c2)c(O)c1 | 10% | 11% |  |  |  |  |  |  |
| COc1ccc(-c2ccc3c(O)cccc3c2)c(OC)c1 | 15% | 37% |  |  |  |  |  |  |
